Measurements from ChEMBL document CHEMBL1629579, “Correlating echinocandin MIC and kinetic inhibition of fks1 mutant glucan synthases for Candida albicans: implications for interpretive breakpoints” (Antimicrob Agents Chemother, 2009).
In brackets after ≈: the same amount, converted by molar mass.

Tests used:
[1] = Inhibition of Candida albicans 90028 1,3-beta-D-glucan synthase subunit FKS1p
Summary of the method: (§1)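 Enzyme is product-entrapped 1,3-β-D-glucan synthase, enriched from membranes of each strain grown at 37°C with shaking in YPD broth to early stationary phase. Filtration polymerization assay uses [3H]UDPG, started by adding enzyme and run 60 min at 25°C. Echinocandins are added as serial dilutions, with 1% DMSO controls for anidulafungin. IC50 is from a variable-slope sigmoidal fit; values are triplicate arithmetic means.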

[2] = Inhibition of Candida albicans 194 1,3-beta-D-glucan synthase subunit FKS1p C1934T/G4082R mutant; summary of the method: as §1
Candida albicans [3] = assay: Activity at Candida albicans A15-10 1,3-beta-D-glucan synthase subunit FKS1p T1933C mutant
[4] = Inhibition of Candida albicans 3107 1,3-beta-D-glucan synthase subunit FKS1p; summary of the method: as §1
Candida albicans [5] = assay: Antimicrobial activity against Candida albicans SC5314 by M27-A3 method in presence of 50% human serum; assay type: functional
Summary of the method: (§2)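 Broth microdilution per CLSI M27-A3 in RPMI 1640, done in triplicate on three separate days. Each strain was tested with and without 50% human serum. C. krusei ATCC 6258 and C. parapsilosis ATCC 22019 served as QC strains. Arithmetic means are reported, and geometric means were used for comparison.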

Candida albicans [6] = assay: Antimicrobial activity against Candida albicans 3795 by M27-A3 method; assay type: functional
Summary of the method: (§3)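 Broth microdilution per CLSI M27-A3 in RPMI 1640, with and without 50% human serum, in triplicate. C. krusei ATCC 6258 and C. parapsilosis ATCC 22019 served as quality-control strains. MIC reported as arithmetic mean of three repetitions on separate days.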

Candida albicans [7] = assay: Activity at Candida albicans 121 1,3-beta-D-glucan synthase subunit FKS1p G4082A mutant
Summary of the method: (§4)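 Product-entrapped 1,3-β-D-glucan synthase from cells grown in YPD at 37°C to early stationary phase. Wells held 50 mM HEPES pH 7.5, 10% glycerol, 1.5 mg/ml BSA, 25 mM KF, 1 mM EDTA, 25 μM GTP-γ-S, 1 μg enzyme and [3H]UDPG (0.015–2 mM). Reactions ran 60 min at 25°C. Vmax and Km came from Lineweaver-Burke plots, in triplicate.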

Candida albicans [8] = assay: Antimicrobial activity against Candida albicans 119 harboring FKS1 T1921C mutant gene and FKS1 hotspot1 F641L mutant gene by M27-A3 method; assay type: functional; summary of the method: as §2
Candida albicans [9] = assay: Antimicrobial activity against Candida albicans 1002 by M27-A3 method in presence of 50% human serum; assay type: functional; summary of the method: as §2
Candida albicans [10] = assay: Antimicrobial activity against Candida albicans A15 harboring FKS1 T1933Y mutant gene and FKS1 hotspot1 S645S/P mutant gene by M27-A3 method; assay type: functional; summary of the method: as §2
Candida albicans [11] = assay: Activity at Candida albicans 5415 1,3-beta-D-glucan synthase subunit FKS1p T1933C mutant; summary of the method: as §4
Candida albicans [12] = assay: Antimicrobial activity against Candida albicans 90028 by M27-A3 method in presence of 50% human serum; assay type: functional; summary of the method: as §2
Candida albicans [13] = assay: Activity at Candida albicans 89 1,3-beta-D-glucan synthase subunit FKS1p C1934A mutant; summary of the method: as §4
Candida albicans [14] = assay: Activity at Candida albicans 194 1,3-beta-D-glucan synthase subunit FKS1p C1934T/G4082R mutant; summary of the method: as §4
Candida albicans SC5314 = assay: Activity at Candida albicans SC5314 1,3-beta-D-glucan synthase subunit FKS1p
Summary of the method: (§5)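 Glucan synthase from cells grown at 37°C with vigorous shaking to early stationary phase in YPD. Membrane enzyme enriched by product entrapment. Serial echinocandin dilutions; ANF controls held 1% DMSO. Reaction started by adding enzyme, run 60 min at 25°C in a filtration polymerization assay, stopped on ice. IC50 from a variable-slope sigmoidal fit; means of three repetitions on separate days.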

Candida albicans [15] = assay: Antimicrobial activity against Candida albicans 194 harboring FKS1 C1934T/G4082R mutant gene and FKS1 hotspot1 S645F mutant gene and FKS1 hotspot2 R1361R/H mutant gene by M27-A3 method; assay type: functional; summary of the method: as §2
[16] = Inhibition of Candida albicans A15 1,3-beta-D-glucan synthase subunit FKS1p T1933Y mutant; summary of the method: as §1
[17] = Inhibition of Candida albicans 122 1,3-beta-D-glucan synthase subunit FKS1p C1946A mutant; summary of the method: as §1
Candida albicans [18] = assay: Antimicrobial activity against Candida albicans 119 harboring FKS1 T1921C mutant gene and FKS1 hotspot1 F641L mutant gene by M27-A3 method in presence of 50% human serum; assay type: functional; summary of the method: as §2
Candida albicans [19] = assay: Antimicrobial activity against Candida albicans 3107 by M27-A3 method; assay type: functional; summary of the method: as §2
[20] = Inhibition of Candida albicans SC5314 1,3-beta-D-glucan synthase subunit FKS1p; summary of the method: as §1
[21] = Inhibition of Candida albicans 36082 1,3-beta-D-glucan synthase subunit FKS1p; summary of the method: as §1
Candida albicans [22] = assay: Antimicrobial activity against Candida albicans 1002 by M27-A3 method; assay type: functional; summary of the method: as §3
Candida albicans [23] = assay: Antimicrobial activity against Candida albicans A15 harboring FKS1 T1933Y mutant gene and FKS1 hotspot1 S645S/P mutant gene by M27-A3 method in presence of 50% human serum; assay type: functional; summary of the method: as §2
Candida albicans [24] = assay: Antimicrobial activity against Candida albicans 122 harboring FKS1 C1946A mutant gene and FKS1 hotspot1 P649H mutant gene by M27-A3 method; assay type: functional; summary of the method: as §2
Candida albicans [25] = assay: Antimicrobial activity against Candida albicans 177 harboring FKS1 T1922C mutant gene and FKS1 hotspot1 F641S mutant gene by M27-A3 method in presence of 50% human serum; assay type: functional; summary of the method: as §2
Candida albicans [26] = assay: Activity at Candida albicans 85 1,3-beta-D-glucan synthase subunit FKS1p C1934T mutant; summary of the method: as §4
Candida albicans [27] = assay: Activity at Candida albicans 36082 1,3-beta-D-glucan synthase subunit FKS1p; summary of the method: as §5
Candida albicans [28] = assay: Antimicrobial activity against Candida albicans 2762 harboring FKS1 T1922C mutant gene and FKS1 hotspot1 F641S mutant gene by M27-A3 method; assay type: functional; summary of the method: as §2
Candida albicans [29] = assay: Antimicrobial activity against Candida albicans 149 harboring FKS1 G1942T mutant gene and FKS1 hotspot1 D648Y mutant gene by M27-A3 method; assay type: functional; summary of the method: as §2
Candida albicans [30] = assay: Antimicrobial activity against Candida albicans 36082 by M27-A3 method in presence of 50% human serum; assay type: functional; summary of the method: as §2
[31] = Inhibition of Candida albicans 119 1,3-beta-D-glucan synthase subunit FKS1p T1921C mutant
Summary of the method: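 Product-entrapped glucan synthase from YPD-grown cells (37°C, early stationary phase) in a filtration polymerization assay with [3H]UDPG. Echinocandin serial dilutions were added, with 1% DMSO in controls for anidulafungin. Reactions were started with enzyme, run 60 min at 25°C and stopped on ice. IC50 came from a variable-slope sigmoidal fit, in triplicate.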

## CC[C@H](C)C[C@H](C)CCCCCCCCC(=O)N[C@H]1C[C@@H](O)[C@@H](NCCN)NC(=O)[C@@H]2[C@@H](O)CCN2C(=O)[C@H]([C@H](O)CCN)NC(=O)[C@H]([C@H](O)[C@@H](O)c2ccc(O)cc2)NC(=O)[C@@H]2C[C@@H](O)CN2C(=O)[C@H]([C@@H](C)O)NC1=O [CASPOFUNGIN]
[1]
  IC50: 0.0005 µg/mL (≈ 0.000457 µM)
  Ki: 0.00046 µg/mL (≈ 0.000421 µM)
[2]
  IC50: 0.5307 µg/mL (≈ 0.485 µM)
  Ki: 0.46689 µg/mL (≈ 0.427 µM)
Candida albicans [3]
  Km: 91 µM
  Vmax: 3.26 nmol/min
[4]
  Ki: 0.00879 µg/mL (≈ 0.00804 µM)
Candida albicans [5]
  MIC: 0.5 µg/mL
Candida albicans [6]
  MIC: 0.33 µg/mL (≈ 0.302 µM)
Candida albicans [7]
  Km: 129 µM
  Vmax: 4.41 nmol/min
Candida albicans [8]
  MIC: 2 µg/mL (≈ 1.83 µM)
Candida albicans [9]
  MIC: 0.5 µg/mL
Candida albicans [10]
  MIC: 4 µg/mL (≈ 3.66 µM)
Candida albicans [11]
  Km: 98 µM
  Vmax: 3.12 nmol/min
Candida albicans [12]
  MIC: 0.25 µg/mL
Candida albicans [13]
  Km: 61 µM
  Vmax: 2.51 nmol/min
Candida albicans [14]
  Km: 61 µM
  Vmax: 5.81 nmol/min
Candida albicans SC5314
  Km: 125 µM
  Vmax: 6.72 nmol/min
Candida albicans [15]
  MIC: 4 µg/mL (≈ 3.66 µM)
[16]
  IC50: 0.2181 µg/mL (≈ 0.199 µM)
[17]
  IC50: 0.08266 µg/mL (≈ 0.0756 µM)
  Ki: 0.29167 µg/mL (≈ 0.267 µM)
Candida albicans [18]
  MIC: 8 µg/mL
Candida albicans [19]
  MIC: 0.25 µg/mL (≈ 0.229 µM)
[20]
  Ki: 0.00297 µg/mL (≈ 0.00272 µM)
[21]
  IC50: 0.0009 µg/mL (≈ 0.000823 µM)
  Ki: 0.00095 µg/mL (≈ 0.000869 µM)
Candida albicans [22]
  MIC: 0.33 µg/mL (≈ 0.302 µM)
Candida albicans [23]
  MIC: 8 µg/mL
Candida albicans [24]
  MIC: 4 µg/mL (≈ 3.66 µM)
Candida albicans [25]
  MIC: 16 µg/mL
Candida albicans [26]
  Km: 25 µM
  Vmax: 1.83 nmol/min
Candida albicans [27]
  Km: 89 µM
  Vmax: 5.87 nmol/min
Candida albicans [28]
  MIC: 3.33 µg/mL (≈ 3.05 µM)
Candida albicans [29]
  MIC: 2.67 µg/mL (≈ 2.44 µM)
Candida albicans [30]
  MIC: 0.25 µg/mL
[31]
  IC50: 0.01003 µg/mL (≈ 0.00917 µM)
  Ki: 0.00492 µg/mL (≈ 0.0045 µM)
